# Measurements from ChEMBL document CHEMBL1135911, “Synthesis, biological evaluation, and binding mode of novel 1-[2-(diarylmethoxy)ethyl]-2-methyl-5-nitroimidazoles targeted at the HIV-1 reverse transcriptase” (J Med Chem, 2002).
# Key:
# MT4 [1] = assay: Dose required to reduce the viability of mock-infected cells by 50%; assay type: functional; settings: Homo sapiens
# How it was run: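 Mock-infected MT-4 cells were run in parallel with the antiviral assay: 1 × 10^4 cells/well, serial compound dilutions, 4 days at 37 °C. Viability was read by MTT. CC50 is the dose that reduces viability by 50%; mean of at least two experiments.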
# [2] = system: Human immunodeficiency virus 1; assay: Dose required to achieve 50% protection of MT-4 cells from HIV-1 induced cytopathogenicity; assay type: functional, organism-based; settings: Human immunodeficiency virus 1, MT4
# How it was run: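 MT-4 cells (1 × 10^4/well) in RPMI 1640 with 10% FCS were infected with 100 CCID50 of HIV-1 IIIB, with or without serial dilutions of compound (DMSO stock diluted in medium). After 4 days at 37 °C, viable cells were counted by MTT. EC50 is the dose giving 50% protection from virus-induced cytopathicity; mean of at least two experiments.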
# MT4 [3] = assay: (§1) Selectivity Index (CC50:EC50 Ratio); assay type: functional
# [4] = target: Human immunodeficiency virus type 1 reverse transcriptase (Human immunodeficiency virus 1, UniProt Q72547); assay: Dose required to inhibit the HIV-1 Reverse transcriptase activity by 50%
# How it was run: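 Highly purified recombinant wild-type HIV-1 RT, RNA-dependent polymerase activity. Buffer: 50 mM Tris-HCl pH 7.8, 80 mM KCl, 6 mM MgCl2, 1 mM DTT, 0.1 mg/mL BSA. Template/primer: poly(rC)/oligo(dG)12-18 at 0.5 OD260 unit/mL. Substrate: [3H]dGTP (1 Ci/mmol). Incubated 30 min at 37 °C; acid-insoluble radioactivity read on glass fibre filters.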
# [5] = target: Human immunodeficiency virus 1; assay: Anti-HIV-1 activity in MT-4 cells
# [6] = as §1
# How it was run: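 Ratio of CC50 (MTT viability of mock-infected MT-4 cells) to EC50 (MTT protection of MT-4 cells from HIV-1 IIIB cytopathicity, 100 CCID50, 4 days at 37 °C).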
EC50 [2],EC50 [5],Structure (SMILES),CC50 (MT4 [1]),Selectivity index (MT4 [3]),IC50 [4],Selectivity index [6]
86 µM,–,COc1ccc(C(OCCn2c([N+](=O)[O-])cnc2C)c2ccccc2)cc1 (configuration not stated),> 200 µM,>2,–,–
1 µM,–,Cc1ncc([N+](=O)[O-])n1CCOC(c1ccccc1)c1cc(F)cc(F)c1 (configuration not stated),> 200 µM,>200,–,–
–,12 µM,Cc1ncc([N+](=O)[O-])n1CCOC(c1ccccc1)c1ccc(Cl)cc1 (configuration not stated),–,–,–,–
> 200 µM,–,CC(=O)Nc1ccc(C(OCCn2c([N+](=O)[O-])cnc2C)c2ccccc2)cc1 (configuration not stated),> 200 µM,–,–,–
–,3.98 µM,Cc1ncc([N+](=O)[O-])n1CCOC(c1ccccc1)c1ccc(C(C)(C)C)cc1 (configuration not stated),–,–,–,–
5 µM,–,Cc1ncc([N+](=O)[O-])n1CCOC(c1ccccc1)c1ccc([N+](=O)[O-])cc1 (configuration not stated),111 µM,–,–,22
–,1.41 µM,Cc1ccc(C(OCCn2c([N+](=O)[O-])cnc2C)c2ccccc2)cc1 (configuration not stated),–,–,–,–
45 µM,–,Cc1ncc([N+](=O)[O-])n1CCOC(c1ccccc1)c1cc(Cl)cc(Cl)c1 (configuration not stated),> 200 µM,>4,–,–
35 µM,–,Cc1ncc([N+](=O)[O-])n1CCCOC(c1ccccc1)c1ccccc1,96.5 µM,3,–,–
–,17 µM,Cc1ncc([N+](=O)[O-])n1CCOC(c1ccccc1)c1ccc(-c2ccccc2)cc1 (configuration not stated),–,–,–,–
97 µM,–,Cc1ncc([N+](=O)[O-])n1CCOC(c1ccccc1)c1ccc(Cl)c(Cl)c1 (configuration not stated),200 µM,>2,–,–
106 µM,–,Cc1ncc([N+](=O)[O-])n1CCOC(c1ccccc1)c1ccc2ccccc2c1 (configuration not stated),> 200 µM,>1.8,–,–
–,0.891 µM,Cc1ncc([N+](=O)[O-])n1CCOC(c1ccccc1)c1ccc(F)cc1 (configuration not stated),–,–,–,–
0.4 µM,–,Cc1cc(C)cc(C(OCCn2c([N+](=O)[O-])cnc2C)c2ccccc2)c1 (configuration not stated),200 µM,>500,–,–
14 µM,–,Cc1ncc([N+](=O)[O-])n1CCOC(c1ccccc1)c1cccc(-n2cccc2)c1 (configuration not stated),> 200 µM,>14,–,–
0.2 µM,–,Cc1ncc([N+](=O)[O-])n1CCOC(c1ccccc1)c1ccccc1,> 200 µM,>1000,–,–
0.01 µM,–,CC(C)Nc1cccnc1N1CCN(C(=O)c2cc3cc(NS(C)(=O)=O)ccc3[nH]2)CC1 [DELAVIRDINE],> 30 µM,–,–,–

Structure (SMILES),EC50 [2],EC50 [5],CC50 (MT4 [1]),Selectivity index (MT4 [3]),IC50 [4],Selectivity index [6]
Cc1ncc([N+](=O)[O-])n1CCOC(c1ccccc1)c1ccccc1Cl (configuration not stated),0.6 µM,–,52 µM,85,0.6 µM,–
Cc1ncc([N+](=O)[O-])n1CCOC(c1ccccc1)c1cccc(Cl)c1 (configuration not stated),0.2 µM,–,> 200 µM,>1000,0.5 µM,–
Cc1ncc([N+](=O)[O-])n1CCOC(c1ccccc1)c1cccc([N+](=O)[O-])c1 (configuration not stated),0.6 µM,–,92.5 µM,–,0.3 µM,154
Cc1ncc([N+](=O)[O-])n1CCOC(c1ccccc1)c1cccc(F)c1 (configuration not stated),0.1 µM,–,> 200 µM,>2000,0.5 µM,–
Cc1ncc([N+](=O)[O-])n1CCOC(c1ccccc1)c1ccccc1F (configuration not stated),0.2 µM,–,63 µM,315,0.4 µM,–
Cc1cccc(C(OCCn2c([N+](=O)[O-])cnc2C)c2ccccc2)c1 (configuration not stated),0.1 µM,–,> 200 µM,>2000,0.3 µM,–
Cc1ccccc1C(OCCn1c([N+](=O)[O-])cnc1C)c1ccccc1 (configuration not stated),0.2 µM,–,76 µM,380,0.2 µM,–
